According to ChEMBL document CHEMBL3865787, “Combinatorial synthesis, in silico, molecular and biochemical studies of tetrazole-derived organic selenides with increased selectivity against hepatocellular carcinoma” (Eur J Med Chem, 2016):
Active and inactive are the calls of the source. The calls are words filed in the database; no cut-off is given here.

Columns and labels:
[1] = Cytotoxicity against human MCF7 cells assessed as reduction in cell viability after 48 hrs by MTT assay; type: functional, cell-based; conditions: MCF7, 48 h
Outline: (§1)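 Cells were grown in DMEM with 10% calf serum and seeded at 50,000 cells/mL. They grew 2 days at 37 °C, 10% CO2, then took serial compound dilutions for 48 h. MTT (final 0.5 mg/mL) ran 2 h; formazan was washed, dissolved in DMSO and read at 590 nm. IC50 was taken from dose-response curves as the mean of two parallel experiments. 5-FU was the positive control. TI = IC50 WI-38/IC50 HepG2.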

[2] = Antioxidant activity assessed as DPPH radical scavenging activity at 1 uM after 30 mins in absence of light by spectrophotometric analysis relative to ascorbic acid; type: functional
Outline: (§2)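 Compounds were dissolved in methanol at 1 µM, and 200 µL was added to 0.4 mL of 0.1 mM DPPH in methanol. Mixtures stood 30 min in the dark and were read at 517 nm against a blank (no DPPH). The negative control used methanol in place of compound. I% = (Ablank − Asample)/Ablank × 100. Ascorbic acid was the reference. Means of 3 replicates.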

[3] = Cytotoxicity against human WI38 cells assessed as reduction in cell viability after 48 hrs by MTT assay; type: toxicity, cell-based, WI-38; outline: as §1
[4] = Cytotoxicity against human HepG2 cells assessed as reduction in cell viability after 48 hrs by MTT assay; type: functional, cell-based; conditions: HepG2, 48 h; outline: as §1
[5] = Pro-oxidant activity as bleomycin-Fe2+ induced calf thymus DNA damage measured as absorbance at 2 mM after 1 hr by thiobarbituric acid-based assay; type: ADME; design: unit not given here; conditions: cattle, 2000 µM
Outline: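 The mix held calf thymus DNA 0.5 mg/mL, bleomycin sulfate 0.05 mg/mL, MgCl2 5 mM, FeCl3 50 mM and sample 2 mM. Ascorbic acid was the positive control. Capped tubes were heated at 80 °C for 30 min, ice-cooled, shaken and centrifuged. DNA damage was read as the increase in absorbance at 532 nm. Means of 3 replicates.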

[6] = Antioxidant activity assessed as DPPH radical scavenging activity at 1 uM after 30 mins in absence of light by spectrophotometric analysis; type: functional; outline: as §2
[7] = Therapeutic index, ratio of IC50 for human WI38 cells to IC50 for human HepG2 cells; type: cell-based; conditions: WI38 cells and HepG2 cells, read-out: Ratio IC50; outline: as §1
[8] = Glutathione peroxidase-like activity assessed as decrease in H2O2 reduction at 41 uM preincubated with compound followed by H2O2 addition after 3 mins by spectrophotometry based NADPH-reductase coupled assay
Outline: (§3)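 Buffer: 50 mM phosphate with 0.1% Triton X-100, plus NADPH reagent (24 µmol glutathione, 12 U glutathione reductase, 4.8 µmol NADPH). Compound was at 41 µM and the reaction was started with 0.8 mM H2O2. A340 was followed for 3 min, giving ΔA/min. Rates were corrected for background H2O2/GSH reaction, and for compound absorbance where colored. Ebselen (41 µM) served as reference.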

[9] = Downregulation of Ki67 expression in human HepG2 cells at IC50 after 48 hrs by ELISA; type: functional, cell-based
Outline: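 They were detached with trypsin and lysed by four rounds of ultrasonication before Ki-67 measurement. Comparison was with untreated cells; mean ± SD, ANOVA with LSD/Dunnett post hoc.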

[10] = Downregulation of Bcl2 expression in human HepG2 cells at IC50 after 48 hrs by ELISA; type: functional, cell-based
Outline: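 For ELISA, lysates had biotin conjugate 2 h at 25 °C, then streptavidin-HRP 1 h at 25 °C, read at 450 nm. Comparison was with untreated cells; mean ± SD, ANOVA with LSD/Dunnett post hoc.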

[11] = Upregulation of caspase-8 expression in human HepG2 cells at IC50 after 48 hrs by ELISA; type: functional, cell-based
Outline: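 Cells were trypsinized and lysed by liquid-nitrogen freeze–thaw. Lysates were incubated with HRP-conjugated anti-caspase-8 antibody for 30 min at 37 °C, with ELISA read-out at 450 nm. Levels were compared against untreated cells; mean ± SD, ANOVA with LSD/Dunnett post hoc.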

[12] = Glutathione peroxidase-like activity assessed as decrease in H2O2 reduction at 41 uM preincubated with compound followed by H2O2 addition after 3 mins by spectrophotometry based NADPH-reductase coupled assay relative to ebselen; outline: as §3

Compound	IC50 [1]	fold change (FC) [2]	IC50 at 48 h [3]	IC50 [4]	Activity [5]	Activity [6]	selectivity ratio [7]	Activity [8]	Activity [9]	Activity [10]	Activity [11]	fold change (FC) [12]
CC(C)C(Nc1ccc([Se][Se]c2ccc(NC(c3nnnn3C3CCCCC3)C(C)C)cc2)cc1)c1nnnn1C1CCCCC1 (stereo unspecified)	52 µM	0.2	43 µM	≥ 100 µM	99	22.9%	–	–	–	–	–	–
COc1ccc(-n2nnnc2C(Nc2ccc([Se][Se]c3ccc(NC(c4nnnn4-c4ccc(OC)cc4)C(C)C)cc3)cc2)C(C)C)cc1 (stereo unspecified)	≥ 100 µM	0.3	≥ 100 µM	≥ 100 µM	77	30.5%	–	–	–	–	–	–
CC(C)C(Nc1ccc([Se][Se]c2ccc(NC(c3nnnn3C(C)(C)C)C(C)C)cc2)cc1)c1nnnn1C(C)(C)C (stereo unspecified)	≥ 100 µM	0.4	≥ 100 µM	37 µM	67	38.6%	> 3	–	–	–	–	–
COc1ccc(Cn2nnnc2C(Nc2ccc([Se][Se]c3ccc(NC(c4ccco4)c4nnnn4Cc4ccc(OC)cc4OC)cc3)cc2)c2ccco2)c(OC)c1 (stereo unspecified)	≥ 100 µM	0.2	88 µM	≥ 100 µM	81	18.8%	–	Active	–	–	–	–
c1cc([Se][Se]c2ccc(NCc3nnnn3C3CCCCC3)cc2)ccc1NCc1nnnn1C1CCCCC1	≥ 100 µM	0.2	68 µM	≥ 100 µM	96	19.4%	–	Active	–	–	–	–
CC(=O)N(c1ccc([Se]C2=CC(=O)c3ccccc3C2=O)cc1)C(C(=O)NC(C)(C)C)c1ccc(C)cc1 (stereo unspecified)	34 µM	–	29 µM	53 µM	–	–	> 0.5	–	Active	Active	Active	–
CC(C)C(Nc1ccc([Se][Se]c2ccc(NC(c3nnnn3Cc3ccccc3)C(C)C)cc2)cc1)c1nnnn1Cc1ccccc1 (stereo unspecified)	≥ 100 µM	0.2	≥ 100 µM	10 µM	92	20.5%	> 10	–	Active	Active	Active	–
CC(C)(C)n1nnnc1C(Nc1ccc([Se][Se]c2ccc(NC(c3ccco3)c3nnnn3C(C)(C)C)cc2)cc1)c1ccco1 (stereo unspecified)	14 µM	0.3	11 µM	51 µM	108	24%	–	Active	–	–	–	< 5
CC1=C([Se]c2ccc(NC(c3ccco3)c3nnnn3C(C)(C)C)cc2)C(=O)c2ccccc2C1=O (stereo unspecified)	≥ 100 µM	1	5 µM	9 µM	138	95.3%	0.6	–	Active	Active	Active	–
COc1ccc(Cn2nnnc2C(Nc2ccc([Se][Se]c3ccc(NC(c4ccc(C)cc4)c4nnnn4Cc4ccc(OC)cc4OC)cc3)cc2)c2ccc(C)cc2)c(OC)c1 (stereo unspecified)	≥ 100 µM	0.2	≥ 100 µM	≥ 100 µM	130	22.1%	–	Active	–	–	–	< 5
Cc1ccc(C(Nc2ccc([Se][Se]c3ccc(NC(c4ccc(C)cc4)c4nnnn4C(C)(C)C)cc3)cc2)c2nnnn2C(C)(C)C)cc1 (stereo unspecified)	62 µM	0.3	41 µM	46 µM	98	30.4%	–	–	–	–	–	–
CC1=C([Se]c2ccc(NCc3nnnn3C(C)(C)C)cc2)C(=O)c2ccccc2C1=O	42 µM	0.8	48 µM	33 µM	103	69%	1.5	–	–	–	–	–
O=c1[nH]cc(F)c(=O)[nH]1 [FLUOROURACIL]	3 µM	–	4 µM	8 µM	–	–	0.5	–	–	–	–	–
Cc1ccc(C(Nc2ccc([Se][Se]c3ccc(NC(c4ccc(C)cc4)c4nnnn4C4CCCCC4)cc3)cc2)c2nnnn2C2CCCCC2)cc1 (stereo unspecified)	78 µM	0.3	56 µM	≥ 100 µM	79	22.9%	–	–	–	–	–	–
CC1=C([Se]c2ccc(NC(c3ccc(C)cc3)c3nnnn3C(C)(C)C)cc2)C(=O)c2ccccc2C1=O (stereo unspecified)	≥ 100 µM	1	36 µM	47 µM	90	93%	0.8	Active	Active	Active	Active	< 5
COc1ccc(Cn2nnnc2C(Nc2ccc([Se][Se]c3ccc(NC(c4nnnn4Cc4ccc(OC)cc4OC)C(C)C)cc3)cc2)C(C)C)c(OC)c1 (stereo unspecified)	70 µM	0.3	64 µM	2 µM	81	31.8%	32	Active	–	–	–	< 5
O=C1O[C@H]([C@@H](O)CO)C(O)=C1O [ASCORBIC ACID]	–	–	–	–	310	96.5%	–	–	–	–	–	–
c1coc(C(Nc2ccc([Se][Se]c3ccc(NC(c4ccco4)c4nnnn4C4CCCCC4)cc3)cc2)c2nnnn2C2CCCCC2)c1 (stereo unspecified)	≥ 100 µM	0.5	83 µM	36 µM	222	49.5%	2	Active	–	–	–	< 5
CC(C)(C)n1nnnc1CNc1ccc([Se][Se]c2ccc(NCc3nnnn3C(C)(C)C)cc2)cc1	28 µM	0.5	21 µM	44 µM	93	44.3%	–	Active	–	–	–	–
COC(CC(OC)OC)Cn1nnnc1C(Nc1ccc([Se][Se]c2ccc(NC(c3nnnn3CC(CC(OC)OC)OC)C(C)C)cc2)cc1)C(C)C (stereo unspecified)	≥ 100 µM	0.3	≥ 100 µM	47 µM	94	26.3%	> 2	Active	–	–	–	–
